Experimental data published in ChEMBL document CHEMBL5653631, “A Potent and Selective ULK1 Inhibitor Suppresses Autophagy and Sensitizes Cancer Cells to Nutrient Stress” (iScience, 2018).

Key:
[1] = biological target: T1, Serine/threonine-protein kinase Sgk1 (Homo sapiens) (UniProt O00141); assay: Inhibition of human recombinant SGK1 at 15 nM related to control ULK1
T1 sequence (whole entry): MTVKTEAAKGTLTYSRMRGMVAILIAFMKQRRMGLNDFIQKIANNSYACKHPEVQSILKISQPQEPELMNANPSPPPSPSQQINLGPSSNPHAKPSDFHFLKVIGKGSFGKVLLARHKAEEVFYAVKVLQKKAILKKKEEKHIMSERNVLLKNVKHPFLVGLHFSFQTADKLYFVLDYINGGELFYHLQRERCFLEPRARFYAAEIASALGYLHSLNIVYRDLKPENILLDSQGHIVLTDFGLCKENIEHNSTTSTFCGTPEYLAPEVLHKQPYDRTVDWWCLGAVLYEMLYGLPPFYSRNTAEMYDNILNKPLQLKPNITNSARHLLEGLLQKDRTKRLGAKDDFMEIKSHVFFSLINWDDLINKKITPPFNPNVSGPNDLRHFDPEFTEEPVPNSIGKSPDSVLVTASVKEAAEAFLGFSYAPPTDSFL

[2] = biological target: T2, Bone morphogenetic protein receptor type-2 (Homo sapiens) (UniProt Q13873); assay: Inhibition of human recombinant BMPR2 at 15 nM related to control ULK1
T2 sequence (whole entry): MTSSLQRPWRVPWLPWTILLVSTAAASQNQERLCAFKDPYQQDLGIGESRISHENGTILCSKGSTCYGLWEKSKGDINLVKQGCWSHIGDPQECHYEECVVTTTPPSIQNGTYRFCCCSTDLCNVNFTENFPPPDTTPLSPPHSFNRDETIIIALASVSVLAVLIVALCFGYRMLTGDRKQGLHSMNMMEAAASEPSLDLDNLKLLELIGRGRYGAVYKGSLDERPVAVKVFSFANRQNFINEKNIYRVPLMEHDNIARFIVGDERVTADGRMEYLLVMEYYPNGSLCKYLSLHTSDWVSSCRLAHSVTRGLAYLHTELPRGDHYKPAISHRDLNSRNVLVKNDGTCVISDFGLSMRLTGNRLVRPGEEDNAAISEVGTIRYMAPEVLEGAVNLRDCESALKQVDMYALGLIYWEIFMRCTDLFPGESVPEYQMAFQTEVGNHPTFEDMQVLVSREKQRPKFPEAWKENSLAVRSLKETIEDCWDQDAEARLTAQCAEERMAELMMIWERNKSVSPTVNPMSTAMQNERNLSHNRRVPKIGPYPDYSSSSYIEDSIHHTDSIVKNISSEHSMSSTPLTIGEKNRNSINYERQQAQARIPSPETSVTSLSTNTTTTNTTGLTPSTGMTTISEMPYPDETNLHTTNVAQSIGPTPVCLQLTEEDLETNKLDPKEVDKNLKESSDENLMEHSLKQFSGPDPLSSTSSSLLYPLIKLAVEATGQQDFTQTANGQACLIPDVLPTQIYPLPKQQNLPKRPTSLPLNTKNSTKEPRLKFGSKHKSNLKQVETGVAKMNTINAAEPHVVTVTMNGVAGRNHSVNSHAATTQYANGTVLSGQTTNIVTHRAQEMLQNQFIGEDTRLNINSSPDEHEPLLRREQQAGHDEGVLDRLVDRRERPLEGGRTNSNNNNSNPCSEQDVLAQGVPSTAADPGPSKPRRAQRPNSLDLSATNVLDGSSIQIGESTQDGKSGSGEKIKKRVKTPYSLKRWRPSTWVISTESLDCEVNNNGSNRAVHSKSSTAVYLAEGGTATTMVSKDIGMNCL

[3] = biological target: Serine/threonine-protein kinase MAK (Homo sapiens) (UniProt P20794); assay: Inhibition of human recombinant MAK at 15 nM in presence of ATP by radiometric assay relative to control
Chain of Serine/threonine-protein kinase MAK (Homo sapiens) (P20794 whole entry, looked up): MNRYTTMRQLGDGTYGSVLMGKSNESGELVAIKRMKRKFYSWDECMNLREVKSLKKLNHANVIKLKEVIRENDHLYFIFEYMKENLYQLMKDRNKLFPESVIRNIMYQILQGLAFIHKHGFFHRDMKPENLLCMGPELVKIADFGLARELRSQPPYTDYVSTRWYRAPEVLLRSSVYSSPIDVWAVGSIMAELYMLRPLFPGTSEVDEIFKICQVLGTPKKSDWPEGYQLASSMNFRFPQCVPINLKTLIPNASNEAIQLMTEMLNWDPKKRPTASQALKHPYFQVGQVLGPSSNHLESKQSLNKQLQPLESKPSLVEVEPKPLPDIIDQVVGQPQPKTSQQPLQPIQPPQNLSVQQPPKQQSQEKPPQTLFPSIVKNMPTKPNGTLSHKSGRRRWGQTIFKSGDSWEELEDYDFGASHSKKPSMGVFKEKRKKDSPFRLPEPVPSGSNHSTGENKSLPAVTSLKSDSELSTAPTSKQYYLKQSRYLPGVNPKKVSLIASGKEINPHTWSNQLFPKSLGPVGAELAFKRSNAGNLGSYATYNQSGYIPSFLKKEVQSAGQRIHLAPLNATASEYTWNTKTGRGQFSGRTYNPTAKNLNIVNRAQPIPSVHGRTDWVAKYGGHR

[4] = biological target: T3, Serine/threonine-protein kinase A-Raf (Homo sapiens) (UniProt P10398); assay: Inhibition of human recombinant ARAF at 500 nM related to control ULK1
T3 sequence (whole entry): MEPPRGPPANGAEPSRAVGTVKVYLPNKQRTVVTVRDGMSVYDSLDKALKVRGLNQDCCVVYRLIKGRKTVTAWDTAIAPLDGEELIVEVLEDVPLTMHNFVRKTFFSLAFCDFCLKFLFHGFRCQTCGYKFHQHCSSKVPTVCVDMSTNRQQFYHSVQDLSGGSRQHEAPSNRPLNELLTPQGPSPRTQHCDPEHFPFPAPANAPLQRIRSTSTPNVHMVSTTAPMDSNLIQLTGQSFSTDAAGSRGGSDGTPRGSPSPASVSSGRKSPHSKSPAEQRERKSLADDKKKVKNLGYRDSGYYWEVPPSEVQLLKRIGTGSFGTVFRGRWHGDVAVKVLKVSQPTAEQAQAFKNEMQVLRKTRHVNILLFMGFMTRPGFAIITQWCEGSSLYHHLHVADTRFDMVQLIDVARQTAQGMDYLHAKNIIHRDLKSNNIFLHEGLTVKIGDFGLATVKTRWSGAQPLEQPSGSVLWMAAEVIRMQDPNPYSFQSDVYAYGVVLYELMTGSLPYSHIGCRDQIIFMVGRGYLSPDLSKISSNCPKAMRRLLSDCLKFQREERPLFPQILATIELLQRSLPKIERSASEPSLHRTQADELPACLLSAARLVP
In short: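 Panel of 327 recombinant human kinases, each assayed in vitro by radiometric activity assay in duplicate at a single inhibitor concentration per compound, chosen with reference to its ULK1 inhibition. Activity remaining was expressed as percent of vehicle control, and percent inhibition was calculated as 100 minus percent activity remaining.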

Question: Which fold change (FC) [1] does the source give for `CC(C)[C@H](NC(=O)c1cc(-c2cnn3cc(-c4ccc(OCCN5CCCCC5)cc4)cnc23)cs1)C(F)(F)F` here?
Answer: 0.05

Question: What about the fold change (FC) [2] of the same compound?
Answer: 0.06

Question: And the inhibition [3]?
Answer: 5%

Question: For `CNC(=O)c1ccccc1Oc1nc(Nc2cc(OC)c(OC)c(OC)c2)ncc1Br`, which fold change (FC) [4] is on record?
Answer: 0
